Only some compounds are listed: those with a hit (about 2.9% of all), similar ones and a draw of the others.
CAL PDZ FP-1 – human CAL PDZ-peptide interaction inhibition; Q9HD26; purified CAL PDZ, TMR-peptide fluorescence polarization, 1 h; inhibition, % at 20 µM; 0.02% of 330,000 active; AID 504414;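 active = highest replicate inhibition of at least 40%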;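 note: plate controls were DMSO neutral control wells for no effect and unlabeled competitor peptide control wells for full effect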
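Control set: unlabelled peptide and DMSO controls / Material: purified CerCALP PDZ construct / Timing: 1 h incubation at room temperature before polarization reading / Doses: 20 µM, one dose / Detection: fluorescence polarization (mP)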
ERAP1 HTS inh – ERAP1 (human) enzyme inhibition | Q9NZ08 | 0.15% of 340,000 active | recombinant ERAP1, Leu-AMC fluorescence, 60 min | inhibition, % at 10.7 µM | AID 652197;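 active = mean replicate inhibition of at least 30%, or all replicates individually reaching that 30% level; inactive = mean below 30% and not every replicate reaching it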;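 note: 0% = neutral control wells and 100% = L-leucinethiol positive control wells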
Target sequence (Q9NZ08 whole entry, looked up): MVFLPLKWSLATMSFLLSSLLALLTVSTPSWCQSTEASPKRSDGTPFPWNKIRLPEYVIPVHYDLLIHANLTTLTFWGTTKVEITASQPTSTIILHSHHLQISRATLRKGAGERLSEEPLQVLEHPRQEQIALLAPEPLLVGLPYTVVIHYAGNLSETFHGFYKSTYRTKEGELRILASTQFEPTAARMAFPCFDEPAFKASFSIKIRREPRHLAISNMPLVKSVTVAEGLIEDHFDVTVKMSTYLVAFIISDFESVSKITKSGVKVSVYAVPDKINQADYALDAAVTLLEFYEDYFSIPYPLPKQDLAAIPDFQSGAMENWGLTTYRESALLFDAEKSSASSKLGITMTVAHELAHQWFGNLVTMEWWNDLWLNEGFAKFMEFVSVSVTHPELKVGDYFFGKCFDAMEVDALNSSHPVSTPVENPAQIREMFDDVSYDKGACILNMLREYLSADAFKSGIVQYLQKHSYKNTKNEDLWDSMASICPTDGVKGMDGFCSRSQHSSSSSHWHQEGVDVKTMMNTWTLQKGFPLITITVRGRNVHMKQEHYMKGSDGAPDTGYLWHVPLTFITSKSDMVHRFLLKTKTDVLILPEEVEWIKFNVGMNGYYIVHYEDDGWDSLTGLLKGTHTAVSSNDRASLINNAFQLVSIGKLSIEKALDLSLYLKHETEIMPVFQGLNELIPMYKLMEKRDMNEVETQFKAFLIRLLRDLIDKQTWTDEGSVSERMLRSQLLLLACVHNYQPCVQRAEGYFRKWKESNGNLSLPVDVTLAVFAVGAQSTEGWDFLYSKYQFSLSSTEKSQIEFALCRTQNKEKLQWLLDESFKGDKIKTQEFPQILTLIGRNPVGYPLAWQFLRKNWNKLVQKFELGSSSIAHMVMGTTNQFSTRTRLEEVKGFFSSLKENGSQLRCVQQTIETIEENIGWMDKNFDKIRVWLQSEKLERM
DENV2 CPE rescue – protects cells from dengue virus 2 cytopathic effect; DENV2-infected cells, cytopathic effect rescue, plate reader; CPE inhibition, % at 9.99 µM; 1.7% of 350,000 active; in the data active = CPE inhibition above about 20%, passing the limit was not always enough; tested in BHK-21 cells;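 note: 0% = median of neutral control wells and 100% = median of positive control wells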
CAL PDZ FP-2 – inhibitors of human CAL PDZ peptide binding. Q9HD26. purified CAL PDZ, TMR-peptide fluorescence polarization, 1 h. inhibition, % at 24.9 µM. 0.92% of 300,000 active. AID 602252;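 active = mean inhibition of at least 30% with at least half of replicates also reaching 30%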;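 note: 0% = DMSO neutral control and 100% = excess unlabeled competitor peptide PRC23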
SIRT5 inh – blocks human SIRT5 desuccinylation of peptide; Purified SirT5, succinyl-peptide AMC, trypsin-coupled fluorescence; inhibition, % at 15 µM; 1.1% of 330,000 active; AID 652115; in the data active = inhibition above about 15%
S100A4 inh HTS – S100A4-myosin IIA interaction inhibition | S100A4/TAMRA-MyoIIA peptide fluorescence polarization | inhibition, % at 10.7 µM | P26447 | 0.14% of 360,000 active;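 active = mean inhibition of at least 70% across replicates, with every replicate also reaching that level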
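System – human S100A4 monomer protein, biochemical binding assay · Buffer or medium – Calcium-containing HEPES buffer, pH 7.2 · Timing – 5 min between mix addition and reading · Also added – TAMRA-labelled myosin IIA heavy-chain peptide probe, 5 nM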
* marks the source's active call; other numbers are inactive results; ? = inconclusive; . = no result shown; ! = not confirmed by another sample.

SMILES	CAL PDZ FP-1	ERAP1 HTS inh	DENV2 CPE rescue	CAL PDZ FP-2	SIRT5 inh	S100A4 inh HTS
Cc1cccn2c(=O)c3cc(C(=O)NCCN4CCOCC4)c(=N)n(CCCN4CCOCC4)c3nc12	0	35*	1	-1	-14	-7
CCN1CCN(C(=O)C(C)Nc2ccc(OC)cc2OC)CC1 (stereo unspecified)	0	1	.	.	15*	-11
C[C@H](CO)N1C[C@H](C)[C@H](CN(C)Cc2cccnc2)Oc2cc(C#CC3CCCCC3)ccc2S1(=O)=O	.	2	-3	.	12*	-10
COc1ccc2c3c([nH]c2c1)[C@H](CO)N(Cc1ccncc1)CC31CCN(C(=O)Cc2ccncc2)CC1	.	0	-3	.	.	-6
CCCC(=O)Nc1ccc2c(c1)C(=O)N(C)[C@H]1CC[C@@H](CC(=O)N3CCCCC3)O[C@H]1CO2	.	.	.	.	4	.
CC(=O)N1[C@H](CO)[C@H](c2ccccc2)C12CN(Cc1nccs1)C2	.	-3	10	.	11	7
C[C@@H]1CN([C@H](C)CO)C(=O)c2ccccc2-c2ccccc2CO[C@@H]1CN(C)Cc1ccc(C(F)(F)F)cc1	.	-9	0	.	5	6
COCC(=O)NC[C@@H]1[C@H](c2ccc(C3=CCCC3)cc2)[C@H](CO)N1C(=O)C1CC1	.	1	-5	.	-13	-4
Nc1ccc(Nc2nc(-c3cc4ccccc4oc3=O)cs2)cc1	0	.	-4	48*	-5	1
COc1ccc2c3c([nH]c2c1)[C@H](CO)N(C(=O)Nc1ccc(F)cc1)CC31CN(Cc2cc(-c3ccccc3)on2)C1	.	-5	50*	.	-1	-1
CCCN1C[C@H](C)[C@@H](OC)CN(C)C(=O)c2ccc(NC(=O)c3ccccc3F)cc2OC[C@@H]1C	.	0	-4	.	11	12
Cc1ccc(S(=O)(=O)Nc2ccc3c(c2)CC(=O)N([C@@H](C)CO)C[C@@H](C)[C@H](CN(C)Cc2ccc(Oc4ccccc4)cc2)O3)cc1	.	1	-26	.	22*	-11
C[C@@H]1CCCCO[C@H](CN(C)Cc2ccc(C(=O)O)cc2)[C@H](C)CN([C@@H](C)CO)C(=O)c2cc(NC(=O)Nc3ccc(C(F)(F)F)cc3)ccc2O1	.	-139	41*!	.	-2	32
CC(C)NC(=O)N1[C@@H]2c3cccc(=O)n3C[C@@H]2[C@@H](CO)[C@@H]1C(=O)N1CCC(Cc2ccccc2)CC1	.	2	8	.	5	6
CNS(=O)(=O)c1cccc(C(=O)OCC(=O)c2cc(C)n(-c3ccc4c(c3)OCO4)c2C)c1	-1	.	.	-2	.	.
CN1CCN(C(=O)C[C@@H]2C[C@H]3c4cc(NC(=O)c5ccc6c(c5)OCO6)ccc4O[C@H]3[C@@H](CO)O2)CC1	.	-1	-2	.	-5	2
C[C@@H]1CN([C@H](C)CO)S(=O)(=O)c2ccc(C#CC3(O)CCCC3)cc2O[C@H]1CN(C)C(=O)c1ccccc1	.	1	?	.	1	8
CO[C@@H]1CN(C)C(=O)c2ccc(NC(=O)NC(C)C)cc2OC[C@@H](C)N(C(=O)NC(C)C)C[C@@H]1C	.	1	0	.	-3	18
O=C(Nc1ccc(F)cc1)N1CC(=O)N2[C@H](CO)[C@H](c3ccc(C#CC4CC4)cc3)[C@H]2C1	.	-1	35*	.	1	-10
CCOC(=O)c1c(C)[nH]c(C)c1C(=O)COC(=O)c1cc2ccccc2cc1O	-3	1	5	-1	112*	-20
O=S(=O)(c1ccccc1)n1ccc2ccccc21	1	.	.	47*	.	.
COc1ccc(OCc2nnc(SCC(=O)NC3CC3)n2C)cc1	0	-2	-9	.	-2	-3
C[C@H](CO)N1C[C@H](C)[C@H](CN(C)C(=O)Nc2ccc(C(F)(F)F)cc2)Oc2ccc(NC(=O)CCCCCC(=O)Nc3ccccc3N)cc2C1=O	.	0	-2	.	.	-53
COc1ccc2cc3cc(C(=O)N4CCCCC4C)oc3nc2c1 (stereo unspecified)	-4	18	-4	-3	18*	2
COc1cccc(NC(=O)CN(C)C(=O)CCCc2nc3ccccc3s2)c1	-3	-7	25*	-3	0	2
SMILES	CAL PDZ FP-1	ERAP1 HTS inh	DENV2 CPE rescue	CAL PDZ FP-2	SIRT5 inh	S100A4 inh HTS
Cc1c(O)ccc(/C=N/Nc2ncccc2[N+](=O)[O-])c1O	0	1	10	-8	-3	-3
COc1ccccc1NC(=O)N[C@@H]1CC[C@H](CCNS(=O)(=O)c2ccc(Cl)cc2)O[C@H]1CO	.	-3	-1	.	5	2
Cc1c(C(=O)NCc2ccc(C#N)cc2)sc(=O)n1Cc1ccccn1	.	.	21*	.	.	2
CC(C)(C)[S@](=O)N1Cc2cc(C(=O)N3CCCCC3)nc(-c3cccc(C4=CCCC4)c3)c2[C@@H]1CCO	.	2	26*	.	.	-49
O=C(COC(=O)CN1C(=O)c2ccccc2C1=O)Nc1ncc(Cl)cc1Cl	0	.	.	-2	.	.
CCCCOCCCNC(=O)C[C@@H]1C[C@@]2(C(=O)OCC)CCCC=C2N(CCc2ccc(OC)c(OC)c2)C1=O	.	-4	28*	.	-2	-11
C[C@H](CO)N1C[C@H](C)[C@H](CN(C)S(=O)(=O)c2ccc(C#N)cc2)Oc2ncc(C#Cc3ccc(C(F)(F)F)cc3)cc2C1=O	.	-1	-2	.	27*	-6
CCOc1ccc(S(=O)(=O)N2CN3CCN(C3)C2)cc1	0	1	-2	63*	2	-4
C[C@H]1CN([C@@H](C)CO)C(=O)Cc2cc(NC(=O)Nc3ccc4c(c3)OCO4)ccc2O[C@H]1CN(C)C(=O)NC1CCCCC1	.	-2	-2	.	3	6
COc1ccccc1-c1ccc2n(c1=O)C[C@@H]1[C@@H](CO)[C@H](C(=O)NCC3CC3)N(S(C)(=O)=O)[C@H]21	.	0	8	.	-13	-11
CC1(C)C[C@H]2C3=CCC4[C@@]5(C)CC[C@H](O)[C@](C)(CO)C5CC[C@@]4(C)[C@]3(C)CC[C@@]2(C)[C@H](O)[C@@H]1O (stereo partly specified)	1	3	7	0	.	-2
CS(=O)(=O)Nc1ccc2c(c1)[C@@H]1C[C@H](CC(=O)NCc3ccc(-c4ccccc4)cc3)O[C@@H](CO)[C@@H]1O2	.	.	6	.	.	.
CN(C)C(=O)CN1C(=O)C2CC=C(Cl)CC2C1=O (stereo unspecified)	0	0	-7	32*	4	-4

Bioassay records from PubChem BioAssay.
